# Data taken from ChEMBL document CHEMBL1153722, “Design, synthesis, and characterization of peptide-based rab geranylgeranyl transferase inhibitors” (J Med Chem, 2009).
# Peptide text beside a SMILES is read from it. * marks the point of attachment. Hydrocinnamoyl = O=C(CCc1ccccc1)*; Nicotinoyl = O=C(c1cccnc1)*; Morpholide = C1CN(*)CCO1; Piperidide = C1CCN(*)CC1; NHBn = c1ccc(CN*)cc1
# Species: Rattus norvegicus
# Test: Inhibition of rat recombinant Rab geranylgeranyltransferase at 100 uM in presence of canine Rab7 and rat REP1 NBD-FPP based continuous fluorimetric assay
# Outline: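 Continuous fluorometric assay in 96/384-well format: 3 μM Rab7, 3 μM REP1, 9 μM NBD-FPP and 400 nM RabGGTase, with or without inhibitor. […] IC50 was calculated from three independent measurements.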
row,SMILES,inhibition
1,O=C(N[C@@H](Cc1ccc(O)cc1)C(=O)N[C@@H](Cc1ccc(O)cc1)C(=O)N[C@@H](Cc1ccc(O)cc1)C(=O)OCCCl)c1ccc(F)cc1F,71%
2,CCCCCCCCCCCOc1ccc(C(=O)N[C@@H](Cc2c[nH]cn2)C(=O)N[C@@H](Cc2ccc(O)cc2)C(=O)N[C@@H](Cc2ccccc2)C(=O)NCCCCN)cc1,127%
3,CCCCCCCCCCCOc1ccc(C(=O)N[C@@H](Cc2c[nH]cn2)C(=O)N[C@@H](Cc2c[nH]cn2)C(=O)N[C@@H](Cc2c[nH]cn2)C(=O)OC)cc1,87%
4,NC(=O)[C@H](CO)NC(=O)CNC(=O)[C@H](CO)NC(=O)CCc1ccccc1 (Hydrocinnamoyl-Ser-Gly-Ser-NH2),85%
5,CON(C)C(=O)[C@H](CCC(N)=O)NC(=O)[C@H](Cc1ccccc1)NC(=O)[C@@H](NC(=O)/C=C/c1ccccc1)[C@@H](C)O,80%
6,CCCCCCCCCCC(=O)N[C@@H](Cc1c[nH]cn1)C(=O)N[C@@H](Cc1cnc[nH]1)C(=O)N[C@@H](Cc1ccc(O)cc1)C(=O)NCC(O)CO (some centres undefined),65%
7,COC(=O)[C@H](Cc1ccc(O)cc1)NC(=O)[C@H](Cc1ccc(O)cc1)NC(=O)[C@H](Cc1ccc(O)cc1)NC(=O)c1ccc(F)cc1F,79%
8,O=C(CNC(=O)[C@H](Cc1ccc(O)cc1)NC(=O)c1coc(-c2ccccc2)n1)N[C@@H](Cc1ccc(O)cc1)C(=O)O,58%
9,C[C@H](NC(=O)[C@@H](NC(=O)c1ccc(-c2ccccc2)cc1)[C@@H](C)O)C(=O)N[C@@H](CCC(N)=O)C(=O)Nc1ccc(F)c(Cl)c1,100%
10,CCCCCCCCCCC(=O)N[C@@H](Cc1c[nH]cn1)C(=O)N[C@@H](Cc1ccccc1)C(=O)N[C@@H](Cc1ccc(O)cc1)C(=O)N(C)OC,76%
11,COc1ccc(C[C@@H](C(=O)N(C)[C@@H](Cc2ccccc2)C(=O)OCC(=O)O)N(C)C(=O)[C@@H](Cc2ccc(O)cc2)NC(=O)CCc2ccccc2)cc1,47%
12,NCCCCNC(=O)[C@H](Cc1ccc(O)cc1)NC(=O)[C@H](Cc1ccc(O)cc1)NC(=O)[C@H](Cc1ccc(O)cc1)NC(=O)c1ccc(F)cc1F,61%
13,CCCCCCCCCCCOC(=O)[C@H](CO)NC(=O)CNC(=O)[C@H](CO)NC(=O)/C=C/c1ccc(F)cc1,70%
14,O=C(CNC(=O)[C@H](Cc1ccc(O)cc1)NC(=O)c1ccc(F)cc1)N[C@@H](Cc1ccc(O)cc1)C(=O)O,90%
15,NC(=O)CC[C@H](NC(=O)[C@H](Cc1ccccc1)NC(=O)[C@H](CO)NC(=O)CCc1ccccc1)C(=O)NCc1ccccc1 (Hydrocinnamoyl-Ser-Phe-Gln-NHBn),87%
16,COC(=O)[C@H](CCC(N)=O)NC(=O)[C@H](Cc1ccccc1)NC(=O)[C@H](CO)NC(=O)CCc1ccccc1 (Hydrocinnamoyl-Ser-Phe-Gln-OMe),76%
17,CCCCCCCCCCCOc1ccc(C(=O)N[C@@H](Cc2ccc(O)cc2)C(=O)N[C@@H](Cc2ccc(O)cc2)C(=O)N[C@@H](Cc2ccc(O)cc2)C(=O)N(C)CCc2ccccn2)cc1,86%
18,C=CCCCCCCCCCOC(=O)[C@H](CC(C)C)NC(=O)[C@H](COC(C)(C)C)NC(=O)[C@H](Cc1ccccc1)NC(=O)CCc1ccccc1,108%
19,CC[C@H](C)[C@H](NC(=O)CCc1ccc(F)cc1)C(=O)N[C@@H](C)C(=O)N[C@@H](CCC(N)=O)C(=O)NNc1ccccc1,81%
20,CCCCCCCCCCC(=O)N[C@@H](Cc1c[nH]cn1)C(=O)N[C@@H](Cc1cnc[nH]1)C(=O)N[C@@H](Cc1ccc(O)cc1)C(=O)OCCN,97%

row,SMILES,inhibition
1,CCCCCCCCCCC(=O)N[C@@H](Cc1c[nH]cn1)C(=O)N[C@@H](Cc1c[nH]cn1)C(=O)N[C@@H](CO)C(=O)NOC(C)(C)C,52%
2,O=C(CNC(=O)[C@H](Cc1ccc(O)cc1)NC(=O)c1ccc(F)cc1)N[C@@H](Cc1ccc(O)cc1)C(=O)NCc1ccccc1,60%
3,CCCCCCCCCCCOc1ccc(C(=O)N[C@@H](Cc2ccc(O)cc2)C(=O)N[C@@H](Cc2ccc(O)cc2)C(=O)N[C@@H](Cc2ccc(O)cc2)C(=O)NCC(O)CO)cc1 (some centres undefined),90%
4,CC[C@H](C)[C@H](NC(=O)[C@H](Cc1ccccc1)NC(=O)c1cccnc1)C(=O)N[C@@H](CCCNC(=N)N)C(N)=O (Nicotinoyl-Phe-Ile-Arg-NH2),79%
5,O=C(N[C@@H](Cc1ccc(O)cc1)C(=O)N[C@@H](Cc1ccc(O)cc1)C(=O)N[C@@H](Cc1ccc(O)cc1)C(=O)Nc1nccs1)c1ccc(F)cc1F,78%
6,CCCCCCCCCCCOc1ccc(C(=O)N[C@@H](Cc2ccc(O)cc2)C(=O)N[C@@H](Cc2ccc(O)cc2)C(=O)N[C@@H](Cc2ccc(O)cc2)C(=O)Nc2ccc(F)cc2F)cc1,101%
7,O=C(CCc1ccccc1)N[C@@H](CO)C(=O)N[C@@H](Cc1ccccc1)C(=O)N[C@@H](CO)C(=O)N1CCCCC1 (Hydrocinnamoyl-Ser-Phe-Ser-Piperidide),62%
8,NC(=O)CC[C@H](NC(=O)[C@H](Cc1ccccc1)NC(=O)CNC(=O)CCc1ccccc1)C(=O)N1CCOCC1 (Hydrocinnamoyl-Gly-Phe-Gln-Morpholide),89%
9,CCCCCCCCCCCCCC(=O)N[C@@H](Cc1ccc(O)cc1)C(=O)N[C@@H](Cc1ccc(O)cc1)C(=O)N[C@@H](Cc1ccc(O)cc1)C(=O)N(C)OC,89%
10,C=CCCCOC(=O)[C@H](CCC(N)=O)NC(=O)[C@H](C)NC(=O)[C@@H](NC(=O)c1ccc(-c2ccccc2)cc1)[C@@H](C)O,89%
11,CC(=O)Nc1cc(C(=O)N2CCC[C@H]2C(=O)N[C@@H](C(=O)N[C@@H](CCC(=O)O)C(=O)O)C(C)C)ccc1[N+](=O)[O-],95%
12,CCCCCCCCCCCCCC(=O)OC[C@H](NC(=O)CNC(=O)[C@H](Cc1ccccc1)NC(=O)c1coc(-c2ccccc2)n1)C(=O)O,38%
13,C=CCOC(=O)[C@H](Cc1cn(C(c2ccccc2)(c2ccccc2)c2ccccc2)cn1)NC(=O)[C@H](Cc1ccccc1)NC(=O)CNC(=O)c1csc(-c2cccs2)n1,136%
14,CON(C)C(=O)[C@H](CC(C)C)NC(=O)[C@H](COC(C)(C)C)NC(=O)[C@H](Cc1ccccc1)NC(=O)/C=C/c1ccc(F)cc1,94%
15,CCCCCc1ccc(CCC(=O)N[C@H](Cc2cnc[nH]2)C(=O)N[C@@H](Cc2ccc(O)cc2)C(=O)N[C@@H](Cc2ccccc2)C(=O)O)cc1,10%
16,CCCCCCCCCCC(=O)N[C@@H](Cc1ccc(O)cc1)C(=O)N[C@@H](Cc1c[nH]cn1)C(=O)N[C@@H](Cc1c[nH]cn1)C(=O)NCCCn1ccnc1,59%
17,NCCOC(=O)[C@H](Cc1ccc(O)cc1)NC(=O)[C@H](Cc1ccc(O)cc1)NC(=O)[C@H](Cc1ccc(O)cc1)NC(=O)c1ccc(F)cc1F,97%
18,CC[C@H](C)[C@H](NC(=O)c1ccc(-c2ccccc2)cc1)C(=O)N[C@@H](C(=O)N[C@@H](CCC(N)=O)C(=O)NN)C(C)C,84%
19,CCCCCc1ccccc1CCC(=O)N[C@H](Cc1cnc[nH]1)C(=O)N[C@@H](Cc1ccc(O)cc1)C(=O)N[C@@H](Cc1ccccc1)C(=O)O,37%
20,C[C@@H](O)[C@H](NC(=O)/C=C/c1ccccc1)C(=O)N[C@@H](Cc1ccccc1)C(=O)N[C@@H](CCC(N)=O)C(=O)NCCO,118%

row,SMILES,inhibition
1,CON(C)C(=O)[C@H](CCC(N)=O)NC(=O)[C@H](Cc1ccccc1)NC(=O)[C@@H](NC(=O)C(Br)C(Br)c1ccccc1)[C@@H](C)O (some centres undefined),102%
2,CN(C(=O)[C@@H](Cc1ccc(O)cc1)NC(=O)OCc1ccccc1)[C@@H](Cc1ccccc1)C(=O)N[C@@H](Cc1ccc(O)cc1)C(=O)O,46%
3,CCCCCCCCCCCOc1ccc(C(=O)N[C@@H](Cc2ccc(O)cc2)C(=O)N[C@@H](Cc2ccc(O)cc2)C(=O)N[C@@H](Cc2ccc(O)cc2)C(=O)N(C)OC)cc1,75%
4,CCCCCCCCCCC(=O)N[C@@H](Cc1c[nH]cn1)C(=O)N[C@@H](Cc1c[nH]cn1)C(=O)N[C@@H](CO)C(=O)N(C)CCc1ccccn1,47%
5,CC(=O)Nc1cc(C(=O)N2CCC[C@H]2C(=O)N[C@@H](C(=O)N[C@@H](CCC(=O)O)C(N)=O)C(C)C)ccc1[N+](=O)[O-],111%
6,CC(C)C[C@H](NC(=O)[C@H](CO)NC(=O)[C@H](Cc1ccccc1)NC(=O)/C=C/c1ccc(F)cc1)C(N)=O,98%
7,O=C(/C=C/c1ccc(F)cc1)N[C@@H](CO)C(=O)N[C@@H](Cc1ccccc1)C(=O)N[C@@H](CO)C(=O)NC1CCCCC1,86%
8,C=CCOC(=O)[C@H](CO)NC(=O)CNC(=O)[C@H](Cc1ccccc1)NC(=O)c1coc(-c2ccccc2)n1,109%
9,C=CCOC(=O)[C@H](Cc1ccccc1)N(C)C(=O)[C@H](Cc1ccc(OC)cc1)N(C)C(=O)[C@@H](Cc1ccc(O)cc1)NC(=O)CCc1ccccc1,74%
10,COC(=O)[C@H](Cc1ccccc1)NC(=O)[C@H](CC(C)C)NC(=O)[C@@H]1CCCN1C(=O)/C=C/c1ccccc1,79%
11,O=C(CCc1ccccc1)N[C@@H](CO)C(=O)N[C@@H](Cc1ccccc1)C(=O)N[C@@H](CO)C(=O)NCc1ccccc1 (Hydrocinnamoyl-Ser-Phe-Ser-NHBn),95%
12,C[C@H](NC(=O)/C=C/c1ccc(F)cc1)C(=O)NCC(=O)N[C@@H](Cc1ccc(O)cc1)C(=O)NC1CCCCC1,11%
13,CC(C)C[C@H](NC(=O)/C=C/c1ccccc1)C(=O)N[C@@H](Cc1ccccc1)C(=O)N[C@@H](Cc1ccccc1)C(=O)Nc1ccc(F)cc1F,93%
14,CC[C@H](C)[C@H](NC(=O)[C@H](Cc1ccccc1)NC(=O)c1cccnc1)C(=O)N[C@@H](CCCNC(=N)N)C(=O)O (Nicotinoyl-Phe-Ile-Arg-OH),119%
15,CC(C)C[C@H](NC(=O)[C@H](CO)NC(=O)[C@H](Cc1ccccc1)NC(=O)CCc1ccccc1)C(N)=O,100%
16,COC(=O)[C@H](Cc1ccc(O)cc1)NC(=O)CCNC(=O)[C@H](Cc1c[nH]cn1)NC(=O)OCc1ccccc1,72%
17,O=C(CNC(=O)c1csc(C2CCNCC2)n1)N[C@@H](Cc1ccccc1)C(=O)N[C@@H](Cc1c[nH]cn1)C(=O)O,124%
18,C[C@H](NC(=O)[C@@H](NC(=O)c1ccc(-c2ccccc2)cc1)[C@@H](C)O)C(=O)N[C@@H](CCC(N)=O)C(=O)Nc1cccc(Br)n1,77%
19,NC(=O)CC[C@H](NC(=O)[C@H](Cc1ccccc1)NC(=O)CNC(=O)CCc1ccccc1)C(N)=O (Hydrocinnamoyl-Gly-Phe-Gln-NH2),103%
